FGF22 binding: binders of human FGF22 protein, primary screen, FGF22 synaptogenesis inhibitor project, biophysical, thermal shift, single point | Fibroblast growth factor 22 (Homo sapiens), Q9HCT0 | recombinant FGF22 thermal shift, SYPRO orange fluorescence; percent of sucrose octasulfate shift, DMSO zero | activity (Tm shift, normalised), % at 9.99 µM | 1.5% of 340,000 active | AID 651658, 2012;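 active = mean Tm shift, scaled 0 neutral to 100 positive control, at about 1.3% or above, every replicate too, limit read from the data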
Target sequence (Q9HCT0 whole entry, looked up): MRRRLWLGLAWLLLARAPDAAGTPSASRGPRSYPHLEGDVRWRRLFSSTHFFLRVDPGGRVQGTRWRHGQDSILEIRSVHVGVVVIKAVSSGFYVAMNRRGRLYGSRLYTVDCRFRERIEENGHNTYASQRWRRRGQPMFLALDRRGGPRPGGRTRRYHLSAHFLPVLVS
ARNT TACC3 PPI: disruptors of ARNT/TACC3 protein interaction, primary screen, biochemical, AlphaScreen, single concentration; AID 623870, 2012; AlphaScreen His-ARNT PAS-B/GST-TACC3 binding, luminescence; TACC3 fragment carries E629A point mutation; inhibition, % at 9.99 µM; Transforming acidic coiled-coil-containing protein 3 (Homo sapiens), Q9Y6A5; 0.66% of 390,000 active;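 active = mean inhibition of replicates at least 50% and at least half of replicates each reaching 50%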;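 also: 0% = complete ARNT plus TACC3 wells and 100% = ARNT alone without TACC3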
FN deposition inh: inhibitors of fibronectin matrix deposition, primary screen, AH1F cells, Alexa488-fibronectin fluorescence, plate reader; AH1F fibroblasts, overnight; inhibition, % at 12.6 µM; 0.086% of 350,000 active;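 active = mean inhibition across replicates of 30% or more, regardless of how many single replicates reach that level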;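 also: positive control wells lacked labelled fibronectin entirely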
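Measured by – fluorescence 485/525 nm · System – AH1F fibroblast monolayer, labelled fibronectin deposition · Amount – 10000 cells per well · Buffer or medium – serum-reduced DMEM (2% serum) · Doses – single dose, pinned · Also added – fluorescent fibronectin at 24 nM final · Schedule – 1 h cell attachment, overnight exposure to compound and label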
Xi reactivation: activators of inactive X chromosome reactivation, primary screen, imaging, XiGFP fibroblasts, GFP high-content imaging, set 2; XiGFP mouse fibroblasts, % GFP-positive cells imaging, 3 d; cells co-treated with 5-aza-dC sensitizer; scaled so ellipticine positive control = 100%; activation, % at 7.58 µM; 0.055% of 360,000 active; AID 743238, 2013;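 active = mean normalized replicate activation at least 10% and every replicate at or above 10%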;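 also: 0% = median of on-plate neutral control wells and 100% = ellipticine 6 µM median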
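System: SV40-immortalized XiGFP fibroblast cells, line 68-5-11 / Incubation: 3-day compound exposure, then 15 min fixation at room temperature / Compound: single concentration per compound, delivered by pin transfer / Buffer or medium: DMEM plus 5-aza-dC sensitizer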
SIRT5 inh: SIRT5 desuccinylase inhibitors, primary screen, biochemical, fluorescence imaging, single point, set 5; NAD-dependent protein deacylase sirtuin-5, mitochondrial (Homo sapiens), Q9NXA8; Purified SirT5, succinyl-peptide AMC, trypsin-coupled fluorescence; inhibition, % at 15 µM; 1.1% of 330,000 active; AID 652115, 2013; in the data active = inhibition above about 15%
Target sequence (Q9NXA8 whole entry, looked up): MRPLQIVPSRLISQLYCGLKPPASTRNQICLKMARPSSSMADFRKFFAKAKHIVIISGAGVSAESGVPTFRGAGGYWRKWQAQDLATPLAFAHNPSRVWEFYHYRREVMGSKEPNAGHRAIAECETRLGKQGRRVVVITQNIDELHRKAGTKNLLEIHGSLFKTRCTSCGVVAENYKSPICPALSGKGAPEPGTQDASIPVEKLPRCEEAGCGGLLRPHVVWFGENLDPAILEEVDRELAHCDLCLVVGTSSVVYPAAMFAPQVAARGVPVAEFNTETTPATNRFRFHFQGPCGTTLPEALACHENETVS
DENV2 CPE rescue: inhibitors of DENV2 cytopathic effect, primary screen, cell-based, plate reader, single concentration; 1.7% of 350,000 active; DENV2-infected cells, cytopathic effect rescue; CPE inhibition, % at 9.99 µM; in the data active = CPE inhibition above about 20%, passing the limit was not always enough; tested in BHK-21 cells;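 also: 0% = median of neutral control wells and 100% = median of positive control wells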
ARNT Alpha ctr-1: AlphaScreen signal interference compounds, dose response, artefact control for ARNT-TACC3 interaction inhibitor project, biochemical, luminescence, cherry-pick | 50% of 1,200 active | shares compounds with ARNT TACC3 PPI | His-ARNT PASB-GST AlphaScreen artifact counter-screen | AC50, µM (titrated, usually from 68 µM), inactives show top-dose activity change, negative = signal decrease;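 active = every separate test run was called active for a drop in luminescence, with AC50 within twice the top valid dose, actives reach about 71 µM in these data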
ARNT Alpha ctr-2: AlphaScreen signal interference by compounds, dose response, artefact control for ARNT/TACC3 disruptor project, biochemical, dual-tagged ARNT, dry powder; AC50, µM; 70% of 45 active; Dual-tagged His-ARNT PASB-GST AlphaScreen artifact counter-screen; shares compounds with ARNT TACC3 PPI;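 active = luminescence drop, with half-maximal potency fitted within twice the sample's top valid dose, cut at about 70 µM in these data; inactive = the rest, including signal moving the wrong way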
Starred values were filed as active, the others as inactive; u = inconclusive; x = not tested or not shown; [ ] = dose if it differs, or a comment. Shown are actives, neighbours in structure and some others; about 3.8% of the full set was active somewhere.

SMILES	FGF22 binding	ARNT TACC3 PPI	FN deposition inh	Xi reactivation	SIRT5 inh	DENV2 CPE rescue	ARNT Alpha ctr-1	others
O=C(O)c1c(C(=O)N2N=C3/C(=C/c4ccccc4)CCCC3C2c2ccccc2)cccc1[N+](=O)[O-] (configuration not stated)	-0.9	1.9	-6.6	0.0	4.6	2.2	x
COc1ccccc1OCc1nc(C#N)c(NCCCn2ccnc2)o1	0.1	33.5*	7.6	0.0	-0.5	2.9	-10.4%
Cc1cccc(S(=O)(=O)N2CC[C@@H]3[C@@H](CO)N(C)c4ccc(Br)cc4[C@@H]32)c1	-0.3	8.2	7.4	0.3	x	-4.6	x
COCC(=O)Nc1ccc2c(c1)[C@H]1C[C@H](CC(=O)NC3CCCC3)O[C@@H](CO)[C@H]1O2	-0.1	2.2	x	0.3	0.8	4.4	x
COc1ccc(NC(=O)Nc2cccc3c2O[C@@H](CN(C)Cc2ccccc2)[C@@H](C)CN([C@@H](C)CO)C3=O)cc1	-0.2	2.0	x	-0.9	-0.7	-6.5	x
C/C(=N\NC(=O)C(c1ccccc1)c1ccccc1)c1ccc(O)cc1	0.1	59.6*	5.9	0.2	x	-1.6	-14.7%
COc1ccc(S(=O)(=O)N2CCCOC2CNC(=O)C(=O)NCCCn2ccnc2)cc1OC (configuration not stated)	0.0	40.3*	-13.7	0.0	-3.5	-4.6	-11.2%
c1ccc(-c2nc3ccccc3[nH]2)nc1	0.2	58.8*	-4.7	0.0	9.0	x	-16.3%
COc1ccc(OC)c(NC(=O)CSc2ccc3nnc(-c4ccccn4)n3n2)c1	0.0	53.3*	3.1	-0.1	2.9	-4.2	-30.2%
C[C@@H]1CN([C@H](C)CO)C(=O)c2cc(-c3ccccc3F)cnc2O[C@H]1CN(C)C(=O)C1CCOCC1	-0.4	20.7	x	0.3	4.4	-0.1	x
Cc1ccc(S(=O)(=O)N(C)C)cc1NC(=O)COC(=O)c1n[nH]c(=O)c2ccccc12	42.4	-3.5	-6.2	0.0	2.6	2.1	x
CC(=O)NC(c1ccc(Cl)cc1Cl)c1ccc2cccnc2c1O (configuration not stated)	-0.4	66.3*	20.7	0.5	4.4	1.6	21.5µM*
COc1ccc(-c2cc(NCCc3ccncc3)n3ncnc3n2)cc1	x	-1.0	4.1	x	x	x	x
C[C@@H]1CN([C@@H](C)CO)C(=O)c2cc(NC(=O)C3CC3)ccc2O[C@H]1CN(C)C(=O)Nc1ccc(F)cc1	0.0	55.1*	x	0.2	-1.1	-1.1	-4.5%[42 µM]
Cc1cccc(NC(=O)CSc2ccc(-c3ccccn3)nn2)c1C	-0.1	54.9*	-4.2	-0.1	x	-9.2	30.4µM*	ARNT Alpha ctr-2=22.8*
Cc1nnc(SCC(=O)N2CC(=O)Nc3ccccc32)s1	0.2	3.5	-14.6	0.0	-3.2	7.7	x
CC1=CC(C)(C)NC(=S)N1c1ccccc1C	0.0	1.7	5.0	0.0	-2.2	0.1	x
C[C@H](O)C#Cc1cnc2c(c1)C(=O)N([C@@H](C)CO)C[C@@H](C)[C@H](CN(C)C(=O)Cc1ccncc1)O2	-0.2	-7.7	-1.1	0.0	-0.2	1.7	x
COc1ccc(NC(=O)CSc2ccc3nnc(-c4ccccn4)n3n2)cc1	-0.2	66.4*	3.0	0.1	1.2	-0.6	-16.9%
Oc1ccc(/C=N/Nc2ccc(Cl)nn2)c(O)c1O	0.0	55.3*	-2.2	0.0	-8.3	1.3	4.5µM*
C/C(=N/NC(=O)c1ccncc1)c1cc2ccc(O)cc2oc1=O	41.9	56.9*	-8.7	0.0	-23.5	-14.8	-7.5%
Cc1cc2nc(CCl)cc(=O)n2[nH]1	0.2	6.0	-1.5	0.0	-1.7	5.2	x
Cc1cccc(Nc2nc(-c3ccccn3)cs2)n1	x	72.7*	x	x	x	x	46.7µM*
CCOc1ccc(Nc2cc3n(c(=O)n2)CCc2cc(OC)c(OC)cc2-3)cc1	0.2	43.2*	14.6	0.0	-0.9	-0.5	-15.9%
COc1cc(C(c2c(C)[nH][nH]c2=O)c2c(C)[nH][nH]c2=O)cc([N+](=O)[O-])c1O	42.9	-16.9	17.5	0.0	4.3	-4.5	x
SMILES	FGF22 binding	ARNT TACC3 PPI	FN deposition inh	Xi reactivation	SIRT5 inh	DENV2 CPE rescue	ARNT Alpha ctr-1	others
Cc1noc(C)c1NC(=O)Nc1ccc2c(c1)C(=O)N([C@H](C)CO)C[C@@H](C)[C@H](CN(C)Cc1ccncc1)OCCCC[C@H](C)O2	0.0	-9.4	x	0.2	-3.4	-4.0	x
CCC(=O)N[C@H]1C=C[C@@H](CC(=O)NCc2ccc(OC)cc2)O[C@@H]1CO	0.3	-7.5	-2.6	0.1	4.0	10.7	x
COc1ccc(CN(C2CCCC2)S(=O)(=O)c2ccc(-n3cnnn3)cc2)cc1	x	-49.3	6.6	x	x	x	x
CCC(CC)NC(=O)Nc1ccccc1C(F)(F)F	0.3	-3.1	-2.4	-0.1	0.8	-3.3	x
O=C(CSc1nnc(-c2ccccn2)o1)Nc1ccccc1C(F)(F)F	0.1	54.8*	3.4	0.0	-4.5	3.9	-12.5%
COc1cccc(S(=O)(=O)N[C@H]2C=C[C@H](CC(=O)NCc3ccccc3)O[C@H]2CO)c1	x	x	x	-0.5	-2.9	-4.7	x
CC(=O)c1ccc(NC(=O)CSc2nc3[nH]ncc3c(=O)[nH]2)cc1	-0.1	-4.1	-12.2	0.0	11.8	0.9	x
CCNC(=O)Nc1ccc2c(c1)C(=O)N(C)[C@H]1CC[C@@H](CC(=O)NCc3ccc(F)cc3)O[C@H]1CO2	-0.2	-15.1	-8.8	0.3	6.2	-10.1	x
CN1CCN(C(=O)c2cc(-c3ccccc3)on2)CC1	x	-4.0	13.4	x	x	x	2.6%[38 µM]
O=C(C[C@H]1CC[C@@H]2[C@H](COC[C@@H](O)CN2C(=O)Nc2cc(Cl)cc(Cl)c2)O1)NCC1CC1	-0.1	42.4	-1.5	0.5	-1.9	-0.1	x
Cc1cc2c(NC(=O)CC(C)(C)CC(=O)O)cccc2nn1	0.0	27.2*	-4.2	0.0	0.1	-0.6	-10.0%
O=S(=O)(N[C@H]1CC[C@@H](CCn2cc(-c3ccccn3)nn2)O[C@H]1CO)c1cccc(F)c1	0.1	88.1*	-10.7	0.4	0.0	u	39µM*
O=S(=O)(N[C@@H]1CCCN(Cc2ccc(OCCO)cc2)C1)c1cccc2cccnc12	-0.1	80.3*	x	x	0.3	-7.5	24.3µM*
CCOC1=C/C(=C/c2c(N)n3nc(CC(=O)N4CCCC4)sc3nc2=O)C=CC1=O	0.1	17.6	3.9	0.0	-1.9	4.5	x
Nc1nc(-c2ccccn2)nc(N)c1Cc1ccccc1F	0.0	66.7*	4.4	0.0	-1.1	-5.4	21.6µM*
O=S(=O)(Nc1cccc2cccnc12)c1ccccc1	-0.1	21.0	11.0	1.5	-0.7	-5.2	x
